In ChEMBL document CHEMBL1154090, “Synthesis, spectral and biological evaluation of some new thiazolidinones and thiazoles based on t-3-alkyl-r-2,c-6-diarylpiperidin-4-ones” (2009):
Converted amounts (≈) assume the structure as drawn.

Key:
[1] = test system: Mycobacterium tuberculosis; experiment: Antimycobacterial activity against Mycobacterium tuberculosis H37Rv ATCC 27294 by BACTEC radiometric respiratory technique; assay type: functional
Procedure, shortened: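 Compounds prepared as DMSO solutions and tested over 256 to 1 µg/ml, with isoniazid and rifampicin as reference drugs.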

Staphylococcus aureus [2] = experiment: Antibacterial activity against Staphylococcus aureus by broth microdilution method; assay type: functional
Klebsiella pneumoniae [3] = experiment: Antibacterial activity against Klebsiella pneumoniae by broth microdilution method; assay type: functional
Escherichia coli = experiment: Antibacterial activity against Escherichia coli by broth microdilution method; assay type: functional
Candida albicans = experiment: Antifungal activity against Candida albicans by broth microdilution method; assay type: functional
Aspergillus flavus = experiment: Antifungal activity against Aspergillus flavus by broth microdilution method; assay type: functional
[4] = test system: Mycobacterium tuberculosis; experiment: Ratio of isoniazid MIC to drug MIC for Mycobacterium tuberculosis H37Rv ATCC 27294; assay type: functional
[5] = test system: Mycobacterium tuberculosis; experiment: Ratio of rifampicin MIC to drug MIC for Mycobacterium tuberculosis H37Rv ATCC 27294; assay type: functional
Rhizopus sp = experiment: Antifungal activity against Rhizopus sp. by broth microdilution method
Rhizopus = experiment: Ratio of amphotericin B MIC to drug MIC for Rhizopus sp.; assay type: functional
Staphylococcus aureus [6] = experiment: Ratio of ciprofloxacin MIC to drug MIC for Staphylococcus aureus; assay type: functional
Klebsiella pneumoniae [7] = experiment: Ratio of ciprofloxacin MIC to drug MIC for Klebsiella pneumoniae; assay type: functional

CO[C@H]1/C=C/O[C@@]2(C)Oc3c(C)c(O)c4c(O)c(c(/C=N/N5CCN(C)CC5)c(O)c4c3C2=O)NC(=O)/C(C)=C\C=C\[C@H](C)[C@H](O)[C@@H](C)[C@@H](O)[C@@H](C)[C@H](OC(C)=O)[C@@H]1C [RIFAMPIN]
MIC [1]: 32 µg/mL (≈ 38.9 µM)

O=C(O)c1cn(C2CC2)c2cc(N3CCNCC3)c(F)cc2c1=O [CIPROFLOXACIN]
MIC (Staphylococcus aureus [2]): 8 µg/mL (≈ 24.1 µM)
MIC (Klebsiella pneumoniae [3]): 16 µg/mL (≈ 48.3 µM)

CC1/C(=N/N=C2\NC(=O)CS2)CC(c2ccccc2)NC1c1ccccc1 (stereo not given)
MIC [1]: 64 µg/mL (≈ 169 µM)
MIC (Staphylococcus aureus [2]): 64 µg/mL (≈ 169 µM)
MIC (Escherichia coli): 256 µg/mL (≈ 676 µM)
MIC (Klebsiella pneumoniae [3]): 64 µg/mL (≈ 169 µM)
MIC (Candida albicans): > 256 µg/mL
MIC (Aspergillus flavus): 64 µg/mL (≈ 169 µM)
Ratio [4]: 0.39
Ratio [5]: 50
MIC (Rhizopus sp): > 256 µg/mL

CCOC(=O)Cc1csc(N/N=C2\CC(c3ccccc3)NC(c3ccccc3)C2C)n1 (stereo not given)
MIC [1]: 64 µg/mL (≈ 143 µM)
MIC (Staphylococcus aureus [2]): > 256 µg/mL
MIC (Escherichia coli): 128 µg/mL (≈ 285 µM)
MIC (Klebsiella pneumoniae [3]): > 256 µg/mL
MIC (Candida albicans): > 256 µg/mL
MIC (Aspergillus flavus): 256 µg/mL (≈ 571 µM)
Ratio [4]: 0.39
Ratio [5]: 50
MIC (Rhizopus sp): > 256 µg/mL

CCC1/C(=N/N=C2\NC(=O)CS2)CC(c2ccccc2)NC1c1ccccc1 (stereo not given)
MIC [1]: > 256 µg/mL
MIC (Staphylococcus aureus [2]): 128 µg/mL (≈ 326 µM)
MIC (Escherichia coli): > 256 µg/mL
MIC (Klebsiella pneumoniae [3]): > 256 µg/mL
MIC (Candida albicans): 256 µg/mL (≈ 652 µM)
MIC (Aspergillus flavus): > 256 µg/mL
MIC (Rhizopus sp): > 256 µg/mL

C[C@@H]1[C@H](O)[C@@H](C)/C=C/C=C/C=C/C=C/C=C/C=C/C=C/[C@H](O[C@@H]2O[C@H](C)[C@@H](O)[C@H](N)[C@@H]2O)C[C@@H]2O[C@](O)(C[C@@H](O)C[C@@H](O)[C@H](O)CC[C@@H](O)C[C@@H](O)CC(=O)O[C@H]1C)C[C@H](O)[C@H]2C(=O)O [AMPHOTERICIN B]
MIC (Candida albicans): 8 µg/mL (≈ 8.66 µM)
MIC (Aspergillus flavus): 8 µg/mL (≈ 8.66 µM)
MIC (Rhizopus sp): 16 µg/mL (≈ 17.3 µM)

CCOC(=O)Cc1csc(N/N=C2\CC(c3ccccc3)N(C)C(c3ccccc3)C2C)n1 (stereo not given)
MIC [1]: 16 µg/mL (≈ 34.6 µM)
MIC (Staphylococcus aureus [2]): 16 µg/mL (≈ 34.6 µM)
MIC (Escherichia coli): 128 µg/mL (≈ 277 µM)
MIC (Klebsiella pneumoniae [3]): 32 µg/mL (≈ 69.2 µM)
MIC (Candida albicans): 256 µg/mL (≈ 553 µM)
MIC (Aspergillus flavus): 64 µg/mL (≈ 138 µM)
Ratio [4]: 1.56
Ratio [5]: 200
Ratio (Rhizopus): 1
MIC (Rhizopus sp): 8 µg/mL (≈ 17.3 µM)

COc1ccc(C2C/C(=N\N=C3/NC(=O)CS3)C(C)C(c3ccc(OC)cc3)N2)cc1 (stereo not given)
MIC [1]: 32 µg/mL (≈ 73 µM)
MIC (Staphylococcus aureus [2]): 32 µg/mL (≈ 73 µM)
MIC (Escherichia coli): 32 µg/mL (≈ 73 µM)
MIC (Klebsiella pneumoniae [3]): 64 µg/mL (≈ 146 µM)
MIC (Candida albicans): 64 µg/mL (≈ 146 µM)
MIC (Aspergillus flavus): 128 µg/mL (≈ 292 µM)
Ratio [4]: 0.78
Ratio [5]: 100
MIC (Rhizopus sp): 128 µg/mL (≈ 292 µM)

CCOC(=O)Cc1csc(N/N=C2\CC(c3ccccc3)NC(c3ccccc3)C2CC)n1 (stereo not given)
MIC [1]: > 256 µg/mL
MIC (Staphylococcus aureus [2]): 128 µg/mL (≈ 277 µM)
MIC (Escherichia coli): > 256 µg/mL
MIC (Klebsiella pneumoniae [3]): > 256 µg/mL
MIC (Candida albicans): > 256 µg/mL
MIC (Aspergillus flavus): > 256 µg/mL
MIC (Rhizopus sp): 256 µg/mL (≈ 553 µM)

CC1/C(=N/N=C2\NC(=O)CS2)CC(c2ccccc2)N(C)C1c1ccccc1 (stereo not given)
MIC [1]: 16 µg/mL (≈ 40.8 µM)
MIC (Staphylococcus aureus [2]): 16 µg/mL (≈ 40.8 µM)
MIC (Escherichia coli): 128 µg/mL (≈ 326 µM)
MIC (Klebsiella pneumoniae [3]): 64 µg/mL (≈ 163 µM)
MIC (Candida albicans): 64 µg/mL (≈ 163 µM)
MIC (Aspergillus flavus): 64 µg/mL (≈ 163 µM)
Ratio [4]: 1.56
Ratio [5]: 200
Ratio (Rhizopus): 1
MIC (Rhizopus sp): 8 µg/mL (≈ 20.4 µM)

CCOC(=O)Cc1csc(N/N=C2\CC(c3ccc(OC)cc3)NC(c3ccc(OC)cc3)C2C)n1 (stereo not given)
MIC [1]: 16 µg/mL (≈ 31.5 µM)
MIC (Staphylococcus aureus [2]): 64 µg/mL (≈ 126 µM)
MIC (Escherichia coli): 128 µg/mL (≈ 252 µM)
MIC (Klebsiella pneumoniae [3]): 256 µg/mL (≈ 503 µM)
MIC (Candida albicans): > 256 µg/mL
MIC (Aspergillus flavus): > 256 µg/mL
Ratio [4]: 1.56
Ratio [5]: 200
MIC (Rhizopus sp): 256 µg/mL (≈ 503 µM)

CCOC(=O)Cc1csc(N/N=C2\CC(c3ccc(C)cc3)NC(c3ccc(C)cc3)C2C)n1 (stereo not given)
MIC [1]: > 256 µg/mL
MIC (Staphylococcus aureus [2]): > 256 µg/mL
MIC (Escherichia coli): 128 µg/mL (≈ 269 µM)
MIC (Klebsiella pneumoniae [3]): 256 µg/mL (≈ 537 µM)
MIC (Candida albicans): > 256 µg/mL
MIC (Aspergillus flavus): > 256 µg/mL
MIC (Rhizopus sp): 128 µg/mL (≈ 269 µM)

CC1/C(=N/N=C2\NC(=O)CS2)CC(c2ccc(Cl)cc2)NC1c1ccc(Cl)cc1 (stereo not given)
MIC [1]: 16 µg/mL (≈ 35.8 µM)
MIC (Staphylococcus aureus [2]): 8 µg/mL (≈ 17.9 µM)
MIC (Escherichia coli): 128 µg/mL (≈ 286 µM)
MIC (Klebsiella pneumoniae [3]): 128 µg/mL (≈ 286 µM)
MIC (Candida albicans): 128 µg/mL (≈ 286 µM)
MIC (Aspergillus flavus): 128 µg/mL (≈ 286 µM)
Ratio [4]: 1.56
Ratio [5]: 200
MIC (Rhizopus sp): 256 µg/mL (≈ 572 µM)

Cc1ccc(C2C/C(=N\N=C3/NC(=O)CS3)C(C)C(c3ccc(C)cc3)N2)cc1 (stereo not given)
MIC [1]: 64 µg/mL (≈ 157 µM)
MIC (Staphylococcus aureus [2]): 64 µg/mL (≈ 157 µM)
MIC (Escherichia coli): 128 µg/mL (≈ 315 µM)
MIC (Klebsiella pneumoniae [3]): 256 µg/mL (≈ 630 µM)
MIC (Candida albicans): > 256 µg/mL
MIC (Aspergillus flavus): 128 µg/mL (≈ 315 µM)
Ratio [4]: 0.39
Ratio [5]: 50
MIC (Rhizopus sp): 256 µg/mL (≈ 630 µM)

CC1/C(=N/N=C2\NC(=O)CS2)CC(c2ccc(F)cc2)NC1c1ccc(F)cc1 (stereo not given)
Ratio (Staphylococcus aureus [6]): 1
MIC [1]: 128 µg/mL (≈ 309 µM)
MIC (Staphylococcus aureus [2]): 4 µg/mL (≈ 9.65 µM)
MIC (Escherichia coli): 32 µg/mL (≈ 77.2 µM)
MIC (Klebsiella pneumoniae [3]): 4 µg/mL (≈ 9.65 µM)
MIC (Candida albicans): 16 µg/mL (≈ 38.6 µM)
MIC (Aspergillus flavus): 8 µg/mL (≈ 19.3 µM)
Ratio [4]: 0.19
Ratio [5]: 25
Ratio (Klebsiella pneumoniae [7]): 2
MIC (Rhizopus sp): 16 µg/mL (≈ 38.6 µM)

NNC(=O)c1ccncc1 [ISONIAZID]
MIC [1]: 0.25 µg/mL (≈ 1.82 µM)

CCOC(=O)Cc1csc(N/N=C2\CC(c3ccc(F)cc3)NC(c3ccc(F)cc3)C2C)n1 (stereo not given)
MIC [1]: 16 µg/mL (≈ 33 µM)
MIC (Staphylococcus aureus [2]): 16 µg/mL (≈ 33 µM)
MIC (Escherichia coli): 32 µg/mL (≈ 66 µM)
MIC (Klebsiella pneumoniae [3]): 64 µg/mL (≈ 132 µM)
MIC (Candida albicans): 128 µg/mL (≈ 264 µM)
MIC (Aspergillus flavus): 32 µg/mL (≈ 66 µM)
Ratio [4]: 1.56
Ratio [5]: 200
MIC (Rhizopus sp): 16 µg/mL (≈ 33 µM)

CCOC(=O)Cc1csc(N/N=C2\CC(c3ccc(Br)cc3)NC(c3ccc(Br)cc3)C2C)n1 (stereo not given)
MIC [1]: > 256 µg/mL
MIC (Staphylococcus aureus [2]): 16 µg/mL (≈ 26.4 µM)
MIC (Escherichia coli): 4 µg/mL (≈ 6.6 µM)
MIC (Klebsiella pneumoniae [3]): 8 µg/mL (≈ 13.2 µM)
MIC (Candida albicans): 8 µg/mL (≈ 13.2 µM)
MIC (Aspergillus flavus): 32 µg/mL (≈ 52.8 µM)
MIC (Rhizopus sp): 256 µg/mL (≈ 422 µM)

CC1/C(=N/N=C2\NC(=O)CS2)CC(c2ccc(Br)cc2)NC1c1ccc(Br)cc1 (stereo not given)
MIC [1]: 16 µg/mL (≈ 29.8 µM)
MIC (Staphylococcus aureus [2]): 8 µg/mL (≈ 14.9 µM)
MIC (Escherichia coli): 16 µg/mL (≈ 29.8 µM)
MIC (Klebsiella pneumoniae [3]): 8 µg/mL (≈ 14.9 µM)
MIC (Candida albicans): 64 µg/mL (≈ 119 µM)
MIC (Aspergillus flavus): 32 µg/mL (≈ 59.7 µM)
Ratio [4]: 1.56
Ratio [5]: 200
MIC (Rhizopus sp): 16 µg/mL (≈ 29.8 µM)

CCOC(=O)Cc1csc(N/N=C2\CC(c3ccc(Cl)cc3)NC(c3ccc(Cl)cc3)C2C)n1 (stereo not given)
MIC [1]: > 256 µg/mL
MIC (Staphylococcus aureus [2]): 32 µg/mL (≈ 61.8 µM)
MIC (Escherichia coli): 64 µg/mL (≈ 124 µM)
MIC (Klebsiella pneumoniae [3]): 128 µg/mL (≈ 247 µM)
MIC (Candida albicans): > 256 µg/mL
MIC (Aspergillus flavus): 64 µg/mL (≈ 124 µM)
MIC (Rhizopus sp): 128 µg/mL (≈ 247 µM)
